Measurements: ChEMBL document CHEMBL4680084, “New β-Lactam Derivatives Modulate Cell Adhesion and Signaling Mediated by RGD-Binding and Leukocyte Integrins” (J Med Chem, 2016)
Numbered stars: 1 amine (or outer) side, 2 acyl side, 3 side chain; on linkers, the order of the positions; unused ones are H or OH. Square brackets hold non-standard residues; d marks the D form. Peptide text beside a SMILES is read from it. * marks the point of attachment. X1 = O=C(Cc1ccc(N[*:1])cc1)[*:2]; NH(2-Me-phenyl) = Cc1ccccc1N*; CO = O=C([*:1])[*:2]

Assays:
K562 = assay: Toxicity in human K562 cells assessed as induction of cell necrosis and/or apoptosis incubated for 3 hrs by annexin V-PE and 7-AAD staining based by flow cytometry; conditions: k562, 3 h
Method in brief: (§1)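 After 3 h incubation, cells resuspended in complete medium and stained with annexin V-PE/7-AAD reagent for 20 min at room temperature in the dark. Flow cytometry sorted cells into viable, early apoptotic and late apoptotic/necrotic populations.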

HT-29 = assay: Toxicity in human HT-29 cells assessed as induction of cell necrosis and/or apoptosis incubated for 3 hrs by annexin V-PE and 7-AAD staining based by flow cytometry; conditions: ht-29, 3 h; method in brief: as §1
[1] = biological target: T1, Integrin alpha-L/beta-2 (LFA-1) (Homo sapiens, UniProt P05107+P20701); assay: Antagonist activity at alphaLbeta2 in human Jurkat E6.1 cells assessed as reduction in cell adhesion to ICAM1 pre-incubated for 30 mins before ICAM1 and further incubated for 30 mins by […]; format: cell-based
Method in brief: (§2)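 Jurkat E6.1 cells labelled with CellTracker green CMFDA (12.5 µM, 30 min, 37 °C), washed, then pre-incubated 30 min at 37 °C with compound or methanol. Plated at 500,000/well on VCAM-1 (α4β1) or ICAM-1 (αLβ2) coated wells (5 µg/mL) for 30 min at 37 °C. Cells lysed in 0.5% Triton X-100; fluorescence read Ex485/Em535. Quadruplicate, at least three repeats.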

HEL = assay: Toxicity in human HEL cells assessed as induction of cell necrosis and/or apoptosis incubated for 3 hrs by annexin V-PE and 7-AAD staining based by flow cytometry; method in brief: as §1
SK-MEL-24 = assay: Toxicity in human SK-MEL-24 cells assessed as induction of cell necrosis and/or apoptosis incubated for 3 hrs by annexin V-PE and 7-AAD staining based by flow cytometry; conditions: sk-mel-24, 3 h; method in brief: as §1
MCF7 = assay: Toxicity in human MCF7 cells assessed as induction of cell necrosis and/or apoptosis incubated for 3 hrs by annexin V-PE and 7-AAD staining based by flow cytometry; conditions: mcf7, 3 h; method in brief: as §1
Integrin alpha-5/beta-1 [2] = biological target: T2, Integrin alpha-5/beta-1 (Homo sapiens, UniProt P05556+P08648); assay: Agonist activity at alpha5beta1 in human K562 cells assessed as increase in cell adhesion to fibronectin pre-incubated for 30 mins before fibronectin and further incubated for 1 hr by nitrophenyl-N-acetyl-beta-D-glucosaminide substrate based chromogenic assay
Method in brief: (§3)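 Compound or methanol vehicle pre-incubated with cells for 30 min at room temperature. Cells then plated on wells coated overnight at 4 °C with fibronectin 10 µg/mL (SK-MEL-24, K562, HT-29) or fibrinogen 10 µg/mL (MCF7, HEL). Seeding was 50,000 cells/well, or 100000 for HEL. Adhesion ran 1 h at room temperature. Wells washed with 1% BSA/PBS. Adherent cells read by hexosaminidase substrate, absorbance 405 nm. Quadruplicate, at least three repeats.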

Integrin alpha-V/beta-5 [3] = biological target: T3, Integrin alpha-V/beta-5 (Homo sapiens, UniProt P06756+P18084); assay: Agonist activity at alphaVbeta5 in human MCF7 cells assessed as increase in cell adhesion to fibrinogen pre-incubated for 30 mins before fibrinogen and further incubated for 1 hr by nitrophenyl-N-acetyl-beta-D-glucosaminide substrate based chromogenic assay; method in brief: as §3
[4] = biological target: T4, Integrin alpha-IIb/beta-3 (Homo sapiens, UniProt P05106+P08514); assay: Inhibition of fibrinogen binding to alpha2bbeta3 isolated from human HEL cells incubated for 1 hr by […] competitive solid-phase binding assay
Integrin alpha-V/beta-5 [5] = biological target: T3, Integrin alpha-V/beta-5; assay: Inhibition of fibrinogen binding to alphaVbeta5 isolated form human mCf7 cells incubated for 1 hr by […] competitive solid-phase binding assay
Integrin alpha-V/beta-3 [6] = biological target: T5, Integrin alpha-V/beta-3 (Homo sapiens, UniProt P05106+P06756); assay: Antagonist activity at alphaVbeta3 in human SK-MEL-24 cells assessed as reduction in cell adhesion to fibronectin pre-incubated for 30 mins before fibronectin and further incubated for 1 hr by nitrophenyl-N-acetyl-beta-D-glucosaminide substrate based chromogenic assay
Method in brief: as §3, with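 “BSA/PBS.” for “BSA/PBS. Adherent cells read by hexosaminidase substrate, absorbance 405 nm.”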

Integrin alpha-4/beta-1 [7] = biological target: T6, Integrin alpha-4/beta-1 (Homo sapiens, UniProt P05556+P13612); assay: Inhibition of fibronectin binding to […] isolated from human Jurkat E6.1 cells incubated for 1 hr by scintillation-proximity assay based competitive solid-phase binding assay; format: tissue-based
Integrin alpha-V/beta-6 [8] = biological target: T7, Integrin alpha-V/beta-6 (Homo sapiens, UniProt P06756+P18564); assay: Agonist activity at alphaVbeta6 in human HT-29 cells assessed as increase in cell adhesion to fibronectin pre-incubated for 30 mins before fibronectin and further incubated for 1 hr by nitrophenyl-N-acetyl-beta-D-glucosaminide substrate based chromogenic assay; method in brief: as §3
Integrin alpha-4/beta-1 [9] = biological target: T6, Integrin alpha-4/beta-1; assay: Antagonist activity at alpha4beta1 in human Jurkat E6.1 cells assessed as reduction in cell adhesion to VCAM1 pre-incubated for 30 mins before VCAM1 and further incubated for 30 mins by […]; format: cell-based
Integrin alpha-V/beta-6 [10] = biological target: T7, Integrin alpha-V/beta-6; assay: Antagonist activity at alphaVbeta6 in human HT-29 cells assessed as reduction in cell adhesion to fibronectin pre-incubated for 30 mins before fibronectin and further incubated for 1 hr by nitrophenyl-N-acetyl-beta-D-glucosaminide substrate based chromogenic assay
Method in brief: as §3, with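 “BSA/PBS.” for “BSA/PBS. Adherent cells read by hexosaminidase substrate, absorbance 405 nm.”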

Integrin alpha-V/beta-6 [11] = biological target: T7, Integrin alpha-V/beta-6; assay: Inhibition of fibronectin binding to alphaVbeta6 isolated form human HT-29 cells incubated for 1 hr by […] competitive solid-phase binding assay; format: tissue-based
Integrin alpha-5/beta-1 [12] = biological target: T2, Integrin alpha-5/beta-1; assay: Inhibition of fibronectin binding to alpha5beta1 isolated from human K562 cells incubated for 1 hr by […] competitive solid-phase binding assay; format: tissue-based
Method in brief: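 Plates coated overnight at 4 °C in carbonate buffer pH 9.6 with fibronectin 0.5 µg/mL (αvβ3, αvβ6, α5β1), fibrinogen 10 µg/mL (αIIbβ3, αvβ5) or ICAM-1 (αLβ2). Blocked 1 h in buffer containing Ca/Mg/Mn 1 mM each and 1% BSA. Purified integrin (3–10 µg/mL) incubated with compound (10⁻⁴–10⁻¹⁰ M) 1 h at room temperature. Bound integrin detected with primary antibody then AlexaFluor488 secondary, Ex485/Em535. Duplicate, at least three repeats.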

[13] = biological target: T4, Integrin alpha-IIb/beta-3; assay: Agonist activity at alpha2bbeta3 in human HEL cells assessed as increase in cell adhesion to fibrinogen pre-incubated for 30 mins before fibrinogen and further incubated for 1 hr by nitrophenyl-N-acetyl-beta-D-glucosaminide substrate based chromogenic assay
Method in brief: as §3, with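 “BSA/PBS.” for “BSA/PBS. Adherent cells read by hexosaminidase substrate, absorbance 405 nm.”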

Integrin alpha-4/beta-1 [14] = biological target: T6, Integrin alpha-4/beta-1; assay: Agonist activity at alpha4beta1 in human Jurkat E6.1 cells assessed as increase in cell adhesion to VCAM1 pre-incubated for 30 mins before VCAM1 and further incubated for 30 mins by […]; format: cell-based; method in brief: as §2
Integrin alpha-V/beta-3 [15] = biological target: T5, Integrin alpha-V/beta-3; assay: Inhibition of fibronectin binding to human recombinant alphaVbeta3 expressed in HEK293 cells incubated for 1 hr by […] competitive solid-phase binding assay; format: cell-based
[16] = biological target: T1, Integrin alpha-L/beta-2 (LFA-1); assay: Agonist activity at alphaLbeta2 in human Jurkat E6.1 cells assessed as increase in cell adhesion to ICAM1 pre-incubated for 30 mins before ICAM1 and further incubated for 30 mins by […]; format: cell-based; method in brief: as §2
Integrin alpha-V/beta-3 [17] = biological target: T5, Integrin alpha-V/beta-3; assay: Agonist activity at alphaVbeta3 in human SK-MEL-24 cells assessed as increase in cell adhesion to fibronectin pre-incubated for 30 mins before fibronectin and further incubated for 1 hr by nitrophenyl-N-acetyl-beta-D-glucosaminide substrate based chromogenic assay; method in brief: as §3
[18] = biological target: T4, Integrin alpha-IIb/beta-3; assay: Antagonist activity at alpha2bbeta3 in human HEL cells assessed as reduction in cell adhesion to fibrinogen pre-incubated for 30 mins before fibrinogen and further incubated for 1 hr by nitrophenyl-N-acetyl-beta-D-glucosaminide substrate based chromogenic assay
Method in brief: as §3, with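 “BSA/PBS.” for “BSA/PBS. Adherent cells read by hexosaminidase substrate, absorbance 405 nm.”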

Integrin alpha-V/beta-5 [19] = biological target: T3, Integrin alpha-V/beta-5; assay: Antagonist activity at alphaVbeta5 in human MCF7 cells assessed as reduction in cell adhesion to fibrinogen pre-incubated for 30 mins before fibrinogen and further incubated for 1 hr by nitrophenyl-N-acetyl-beta-D-glucosaminide substrate based chromogenic assay
Method in brief: as §3, with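 “BSA/PBS.” for “BSA/PBS. Adherent cells read by hexosaminidase substrate, absorbance 405 nm.”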

Integrin alpha-5/beta-1 [20] = biological target: T2, Integrin alpha-5/beta-1; assay: Antagonist activity at alpha5beta1 in human K562 cells assessed as reduction in cell adhesion to fibronectin pre-incubated for 30 mins before fibronectin and further incubated for 1 hr by nitrophenyl-N-acetyl-beta-D-glucosaminide substrate based chromogenic assay; method in brief: as §3

SMILES	Activity (K562)	Activity (HT-29)	IC50 [1]	Activity (HEL)	Activity (SK-MEL-24)	Activity (MCF7)	EC50 (Integrin alpha-V/beta-5 [3])	IC50 (Integrin alpha-V/beta-3 [6])	EC50 (Integrin alpha-V/beta-6 [8])	IC50 (Integrin alpha-4/beta-1 [9])	IC50 (Integrin alpha-V/beta-6 [10])	EC50 [13]	EC50 (Integrin alpha-4/beta-1 [14])	further results
Cc1ccccc1NC(=O)Nc1ccc(CC(=O)N[C@@H](CC(C)C)C(=O)N[C@@H](CC(=O)O)C(=O)N[C@H](C(=O)N2CCC[C@H]2C(=O)O)C(C)C)cc1 ({NH(2-Me-phenyl)-CO}-[X1]LDVP-OH)	Non-Toxic	Non-Toxic	0.00084 µM	Non-Toxic	Non-Toxic	Non-Toxic	–	–	–	–	–	–	–	–
CCCCS(=O)(=O)N[C@@H](Cc1ccc(OCCCCC2CCNCC2)cc1)C(=O)O [TIROFIBAN]	Non-Toxic	Non-Toxic	–	Non-Toxic	Non-Toxic	Non-Toxic	–	–	–	–	–	–	–	–
CC(C)[C@@H]1NC(=O)[C@@H](Cc2ccccc2)NC(=O)[C@H](CC(=O)O)NC(=O)CNC(=O)[C@H](CCCN=C(N)N)NC1=O [CYCLORGDFV]	Non-Toxic	Non-Toxic	–	Non-Toxic	Non-Toxic	Non-Toxic	–	–	–	–	–	–	–	–
O=C(O)CC1CC(=O)N1 (centres undefined)	Non-Toxic	Non-Toxic	1.63 µM	Non-Toxic	Non-Toxic	Non-Toxic	0.376 µM	0.0409 µM	> 5 µM	> 5 µM	> 5 µM	0.311 µM	> 5 µM	EC50 (Integrin alpha-5/beta-1 [2]): 1.03 µM; IC50 [4]: 0.265 µM; IC50 (Integrin alpha-V/beta-5 [5]): 0.0024 µM; IC50 (Integrin alpha-4/beta-1 [7]): > 1 µM; IC50 (Integrin alpha-V/beta-6 [11]): > 1 µM; IC50 (Integrin alpha-5/beta-1 [12]): > 1 µM; IC50 (Integrin alpha-V/beta-3 [15]): 0.0019 µM
Nc1ccc(CNC(=O)N2C(=O)CC2CC(=O)NCCC(=O)O)cc1.O=C(O)C(F)(F)F (centres undefined)	Non-Toxic	Non-Toxic	> 5 µM	Non-Toxic	Non-Toxic	Non-Toxic	> 5 µM	> 5 µM	> 5 µM	> 5 µM	> 5 µM	> 5 µM	> 5 µM	EC50 [16]: > 5 µM; EC50 (Integrin alpha-V/beta-3 [17]): > 5 µM; IC50 [18]: > 5 µM; IC50 (Integrin alpha-V/beta-5 [19]): > 5 µM; IC50 (Integrin alpha-5/beta-1 [20]): 1.05 µM
